In the library only some 4.5% were active in any assay of this set; here they are far more common.
GPR7 antagonist = GPR7 receptor antagonists, primary screen, cell-based, fluorescence, single concentration; 290,000 compounds, 1.1% hits; inhibition, % at 4.4 µM; Neuropeptides B/W receptor type 1 (Homo sapiens), P48145; GPR7-expressing cells, fluorescence antagonist assay; AID 1861, 2009; in the data active means inhibition above about 16%, passing the limit was not always enough;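 further: cells stimulated with the agonist NPW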
OX1R antag-1 = OX1R (HCRTR1) antagonists, primary screen, fluorescence, CHO/OX1R cells, Fluo-8 calcium, orexin A; inhibition, % at 5 µM; 330,000 compounds, 0.43% hits; Orexin/Hypocretin receptor type 1 (Homo sapiens), O43613; Fluo-8 calcium fluorescence;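 active means inhibition above its plate's threshold, mean inhibition of all tested compounds on the plate plus 3 SD, cut at about 37% in these data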
Target sequence (O43613 whole entry, looked up): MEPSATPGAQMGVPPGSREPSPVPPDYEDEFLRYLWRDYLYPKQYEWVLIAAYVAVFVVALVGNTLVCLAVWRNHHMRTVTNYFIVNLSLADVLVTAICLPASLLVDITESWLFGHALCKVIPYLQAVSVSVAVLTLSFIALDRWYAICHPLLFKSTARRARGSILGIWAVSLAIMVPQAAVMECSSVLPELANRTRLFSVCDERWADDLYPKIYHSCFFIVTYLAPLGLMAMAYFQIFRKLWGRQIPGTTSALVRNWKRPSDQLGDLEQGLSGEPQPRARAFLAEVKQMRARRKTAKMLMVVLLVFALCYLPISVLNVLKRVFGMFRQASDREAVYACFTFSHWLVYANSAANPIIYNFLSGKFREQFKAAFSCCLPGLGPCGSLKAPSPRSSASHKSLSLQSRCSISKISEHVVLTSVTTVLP
TAAR1 ag = human TAAR1 agonists, primary screen, Fluo-8 calcium fluorescence, CHO RD-HGA16 cells | Trace amine-associated receptor 1 (Homo sapiens), Q96RJ0 | vehicle wells 0%, saturating PEA agonist 100% | activation, % at 3 µM | 360,000 compounds, 0.99% hits;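 active means activation above the mean activation of all test compounds in the run plus 3 SD, cut at about 38% in these data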
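System: CHO-derived RD-HGA16 cells with stable Gα16 and human TAAR1 / Times: 17-24 h plating, Fluo-8 75 min 37 °C, 30 min RT / Technique: calcium-sensitive Fluo-8 signal, excitation 470-495, emission 515-575 nm / Measure: % activation relative to PEA EC100 response / Benchmarks: DMSO and PEA EC100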
OX1R antag-2 = antagonists of human orexin 1 receptor (OX1R); Orexin/Hypocretin receptor type 1 (Homo sapiens), O43613; OX1R-expressing cells, FRET antagonist read-out; inhibition, % at 6.6 µM; 330,000 compounds, 1.8% hits; in the data active means inhibition mostly above about 38%, no sharp cut-off; inactive means mostly below about 40%
CHO parental Ca = ATP-evoked calcium signal inhibitors, parental CHO, primary screen, counter-screen for OX1R antagonist project, cell-based, fluorescence, Fluo-8 calcium dye; parental CHO-K1, ATP-induced calcium, Fluo-8 fluorescence; inhibition, % at 5.6 µM; 330,000 compounds, 0.63% hits;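 active means inhibition above that plate's mean sample inhibition plus 3 SD, cut at about 26% in these data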
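test system = CHO parental line | reagent = ATP stimulus | measured by = intracellular calcium via Fluo-8 no-wash fluorescent dye | control set = ATP and no-ATP DMSO wells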
TAAR1 antagonist = human TAAR1 antagonists, primary screen, Fluo-8 calcium fluorescence, CHO RD-HGA16 cells; antagonist; inhibition, % at 3 µM; 360,000 compounds, 1.5% hits;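 active means inhibition above a per-plate cutoff, the mean inhibition of test compounds on that plate plus 3 SD, cut at about 49% in these data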
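System: CHO RD-HGA16 cells bearing hTAAR1. Reagent: EC80 β-phenethylamine stimulus. Schedule: seeding 17-24 h prior, 75-min 37 °C, 30-min RT dye loading. Signal: Fluo-8 intracellular calcium dye fluorescence, real-time kinetic reads. Read-out: % inhibition from peak post-agonist over basal fluorescence ratio. Benchmarks: vehicle wells and EC80 agonist wells. Replicates: n of 1.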
TAAR1 ag conf = human TAAR1 agonists, retest of hits, confirmation, Fluo-8 calcium fluorescence, CHO RD-HGA16 cells | shares compounds with TAAR1 ag | AID 651783, 2012 | 2,400 compounds, 82% hits | activation, % at 3 µM | scaled: DMSO 0%, maximal phenethylamine 100%;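 active means activation above a cutoff set at the run's mean compound activation plus 3 SD, cut at about 39% in these data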
Ga16 ag counter = nonselective calcium mobilization agonists, CHO-Ga16 cells, counter-screen for hTAAR1 agonist project, cell-based, fluorescence, CHO-Ga16 parental line; shares compounds with TAAR1 ag; Fluo-8 calcium fluorescence; normalized to maximal ATP response, DMSO zero; activation, % at 3 µM; 2,400 compounds, 50% hits;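 active means activation above the run cutoff, the mean activation over all tested wells plus 3 SD, cut at about 12% in these data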
TAAR1 desens = TAAR1 desensitization by agonist hits, confirmation, counter-screen for TAAR1 agonist project, cell-based, fluorescence, tachyphylaxis | AID 651951, 2012 | inhibition, % at 3 µM | shares compounds with TAAR1 ag | CHO RD-HGA16 hTAAR1, Fluo-8 calcium, beta-PEA response inhibition | 2,400 compounds, 46% hits;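 active means inhibition above the run cutoff, the mean inhibition of all test compounds plus 3 SD, cut at about 49% in these data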;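 further: beta-PEA stimulus applied at its EC80; loss of beta-PEA calcium signal after compound pretreatment read as receptor desensitization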
Ga16 antag count = inhibition of ATP-evoked calcium response in CHO-Ga16 cells, counter-screen for TAAR1 agonist project, cell-based, fluorescence. shares compounds with TAAR1 ag. CHO-Ga16 ATP-induced calcium, Fluo-8 fluorescence. inhibition, % at 3 µM. 2,400 compounds, 39% hits;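 active means inhibition above the plate's mean compound inhibition plus 3 SD, computed per plate, cut at about 22% in these data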
Large screens that a line does not name were inactive (follow-up assays come after a bar, where shown).

COc1ccc2c(c1)C1(C)CC(C)(C)N2C(=O)N1c1ccccc1 (stereo not drawn)	TAAR1 ag 44.1 | TAAR1 ag conf inactive | Ga16 ag counter inactive | TAAR1 desens inactive | Ga16 antag count inactive
Cc1ccc2cc(C#N)c(N3CCN(C)CC3)nc2c1	none
Cc1cc(C)nc(OC(C(=O)O)C(OCCc2ccccc2)(c2ccc(F)cc2)c2ccc(F)cc2)n1 (stereo not drawn)	TAAR1 ag 121.7 | TAAR1 ag conf 127.8 | Ga16 ag counter 89.5 | TAAR1 desens inactive | Ga16 antag count inactive
COc1cccc(Nc2nc(C(C)N)cs2)n1 (stereo not drawn)	TAAR1 ag 84.7, TAAR1 antagonist 76.9 (no result: GPR7 antagonist, OX1R antag-1, OX1R antag-2, CHO parental Ca) | TAAR1 ag conf 94.2 | Ga16 ag counter inactive | TAAR1 desens 79.3 | Ga16 antag count inactive
CCOC(=O)C1=CCC(c2ccc([N+](=O)[O-])cc2)N(S(=O)(=O)c2ccc(C)cc2)C1 (stereo not drawn)	none (no result: GPR7 antagonist, OX1R antag-1, OX1R antag-2, CHO parental Ca)
Cc1cc(CN(C)Cc2ccc(OCC(O)CN(C)Cc3ccccc3)cc2)on1 (stereo not drawn)	none
CN(C)S(=O)(=O)c1cccc(NC(=O)CNc2cccc(S(=O)(=O)N3CCCCC3)c2)c1	none (no result: GPR7 antagonist, OX1R antag-1, OX1R antag-2, CHO parental Ca)
COc1ccc(Cc2nnc(NC(=O)c3ccccc3[N+](=O)[O-])s2)cc1	none
O=C(COCC(=O)N/N=C/c1ccc(F)cc1)N/N=C/c1ccc(F)cc1	TAAR1 ag 54 | TAAR1 ag conf 66 | Ga16 ag counter inactive | TAAR1 desens inactive | Ga16 antag count inactive
COc1ccc(CCNCC(O)COc2ccc(OC)cc2C(C)(C)C)cc1 (stereo not drawn)	TAAR1 ag 65.6 | TAAR1 ag conf 95.8 | Ga16 ag counter 13.9 | TAAR1 desens 69.6 | Ga16 antag count inactive
COc1ccc(OCC(=O)NNC(=O)C(=O)Nc2cc(OC)ccc2OC)cc1	none
COc1cc(/C=C2\SC(=O)NC2=O)ccc1Oc1cnccn1	none
O=C(Nc1ccc(S(=O)(=O)N2CCOCC2)cc1)c1c(F)cccc1F	none
Cc1c(C=NNc2ccccc2)[nH]c(=O)[nH]c1=O	TAAR1 ag 57.7 (no result: GPR7 antagonist, OX1R antag-1, OX1R antag-2, CHO parental Ca) | TAAR1 ag conf 72.1 | Ga16 ag counter inactive | TAAR1 desens inactive | Ga16 antag count inactive
CCN(CC)S(=O)(=O)c1ccc(C(=O)N2CCN(C(=O)c3ccco3)CC2)cc1	none (no result: GPR7 antagonist)
Cc1cccc2cc(C#N)c(NCc3ccccc3)nc12	none
CC(C)c1c(C(=O)N/N=C/c2ccoc2)nnn1-c1nonc1N	TAAR1 ag 65 | TAAR1 ag conf inactive | Ga16 ag counter 32 | TAAR1 desens inactive | Ga16 antag count inactive
O=C(NNC(=S)NC(=O)C12CC3CC(CC(C3)C1)C2)c1ccncc1	TAAR1 ag 155, TAAR1 antagonist 93 | TAAR1 ag conf 122 | Ga16 ag counter 103 | TAAR1 desens 72 | Ga16 antag count 55
